These results are taken from ChEMBL document CHEMBL1221214, “Cytosporone B is an agonist for nuclear orphan receptor Nur77” (Nat Chem Biol, 2008).

For assay [1], the target named is Nuclear receptor subfamily 4immunitygroup A member 1 (Homo sapiens, UniProt P22736, Y453A). Kind of assay: Binding affinity to Nur77 Y453A mutant expressed in human BGC823 cells. The assay is classed as cell-based, BGC-823.
In assay [2] the target is T1, Nuclear receptor subfamily 4immunitygroup A member 1 (Homo sapiens, UniProt P22736). Kind of assay: Binding affinity to GST-tagged nuclear orphan receptor Nur77 at 25 degC by fluorescence quenching analysis. An outline of the steps:
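GST-Nur77 intrinsic fluorescence (emission maximum 336 nm) monitored while increasing Csn-B amounts were added; inner-filter contribution estimated with GST alone and subtracted to give corrected quenching curves.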

The subject of assay [3] is BGC-823. In words: Induction of mitochondria translocation of Nur77 from nucleus in human BGC823 cells transfected with GFP-Nur77 pretreated with 1 ng/ml leptomycin B at 5 ug/ml after 12 hrs using […] by confocal microscope. The assay is classed as functional, cell-based.
The subject of assay [4] is Saccharomyces cerevisiae. In words: Antimicrobial activity against Saccharomyces cerevisiae. The assay is classed as functional, organism-based.
The target in assay [5] is T1, Nuclear receptor subfamily 4immunitygroup A member 1. In words: Binding affinity to nuclear orphan receptor Nur77 assessed as conformational change in receptor by CD spectroscopic.
In assay [6] the test system is Mycobacterium tuberculosis. In words: Antimicrobial activity against Mycobacterium tuberculosis. The assay is classed as functional, organism-based.
In assay [7] the test system is Staphylococcus aureus. Kind of assay: Antimicrobial activity against Staphylococcus aureus. The assay is classed as functional, organism-based.

Molecules are shown by their SMILES. Values after ≈ are worked out from the molar mass of the structure shown. Active and inactive are the calls of the source. The calls are words filed in the database; no cut-off is given here.

T1 sequence (P22736 whole entry): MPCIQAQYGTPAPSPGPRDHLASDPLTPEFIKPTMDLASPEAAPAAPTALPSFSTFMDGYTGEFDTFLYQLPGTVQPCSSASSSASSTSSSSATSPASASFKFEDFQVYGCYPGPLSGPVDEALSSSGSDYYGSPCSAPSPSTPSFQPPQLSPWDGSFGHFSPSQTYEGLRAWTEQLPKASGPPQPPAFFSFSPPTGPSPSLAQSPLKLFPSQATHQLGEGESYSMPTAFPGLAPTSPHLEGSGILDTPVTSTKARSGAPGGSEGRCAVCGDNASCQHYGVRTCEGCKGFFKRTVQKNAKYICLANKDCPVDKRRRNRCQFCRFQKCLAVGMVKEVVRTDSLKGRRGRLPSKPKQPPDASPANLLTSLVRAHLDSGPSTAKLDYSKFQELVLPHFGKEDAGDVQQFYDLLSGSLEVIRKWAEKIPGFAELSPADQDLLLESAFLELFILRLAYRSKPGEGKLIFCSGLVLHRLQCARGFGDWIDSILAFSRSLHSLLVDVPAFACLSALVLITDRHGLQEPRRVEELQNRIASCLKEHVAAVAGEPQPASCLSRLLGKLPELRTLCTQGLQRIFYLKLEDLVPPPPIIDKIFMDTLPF
Sequence of Nuclear receptor subfamily 4immunitygroup A member 1 (Homo sapiens, UniProt P22736, Y453A) (P22736 whole entry Y453A): as the sequence (P22736 whole entry) above, with Y453A counted along it

Regarding `CC1=C(/C=C/C(C)=C\C=C\C(C)=C\C(=O)O)C(C)(C)CCC1` [ALITRETINOIN], in assay [1], the Kd (as a rule, the free concentration of one partner at which half of the binding sites on the other are occupied at equilibrium, for simple one-to-one binding) was 810 nM.
For the molecule `CCCCCCCC1OC(=O)Cc2cc(O)cc(O)c21` (configuration not stated) [CYTOSPORONE C], the outcome in assay [2], in assay [3] and in assay [5] was inactive. For the same molecule, the values for the IC50 in assay [4], in assay [6] and in assay [7] were 12.5 µg/mL (≈ 44.9 µM), 62.5 µg/mL (≈ 225 µM) and 50 µg/mL (≈ 180 µM), respectively.
